HEK293 NFkB inh = inhibitors of PMA/ionomycin-induced NF-kB reporter, primary screen, antigen receptor NF-kB inhibitor project, cell-based, HEK-293 luciferase reporter, luminescence; inhibition, % at 3 µM; HEK-293 NF-kB luciferase reporter; actives 0.21% (n = 62,000);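 active = inhibition above the mean of all tested compounds plus 3 SD, cut at about 40% in these data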;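 also: 0% = stimulated DMSO wells and 100% = 10 µM reference inhibitor 5653914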
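System – HEK-293 cells with stable firefly luciferase reporter driven by four HIV NF-kB elements · Doses – one dose, 3 µM · Schedule – 1 h compound pre-incubation, 16 h PMA/ionomycin at 37 °C · Technique – luminescence from luciferase substrate reagent · Measure – percent inhibition normalized per plate to DMSO and reference-inhibitor controls · Replicates – tested once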
JNK3 inh = JNK3 kinase activity inhibitors, primary screen, biochemical, human, purified enzyme | inhibition, % at 8 µM | actives 0.61% (n = 60,000) | Mitogen-activated protein kinase 10 (Homo sapiens), P53779 | AID 746, 2007 | HTS; in the data active = inhibition above about 17%;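 also: 0% = DMSO and 100% = reference inhibitor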
Target sequence (P53779 whole entry, looked up): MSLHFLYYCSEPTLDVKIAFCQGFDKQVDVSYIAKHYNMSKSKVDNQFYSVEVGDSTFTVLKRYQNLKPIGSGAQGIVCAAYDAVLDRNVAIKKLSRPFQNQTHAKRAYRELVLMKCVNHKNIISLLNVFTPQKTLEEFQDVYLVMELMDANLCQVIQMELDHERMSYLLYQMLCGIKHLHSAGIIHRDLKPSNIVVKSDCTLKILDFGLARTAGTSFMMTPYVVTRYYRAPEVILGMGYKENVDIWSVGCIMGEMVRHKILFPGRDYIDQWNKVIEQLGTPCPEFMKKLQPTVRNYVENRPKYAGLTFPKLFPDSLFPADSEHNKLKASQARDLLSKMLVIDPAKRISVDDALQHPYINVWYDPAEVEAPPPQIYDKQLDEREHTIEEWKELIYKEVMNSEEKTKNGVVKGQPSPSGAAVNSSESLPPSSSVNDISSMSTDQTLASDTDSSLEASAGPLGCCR
MMP13 inh = human MMP13 inhibitors, primary screen, biochemical, FRET peptide cleavage. MMP-13 fTHP FRET cleavage, Mca fluorescence. inhibition, % at 4 µM. actives 0.07% (n = 65,000). Collagenase 3 (Homo sapiens), P45452;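 active = inhibition above the mean of compound-free control plate wells plus 3 SD, cut at about 14% in these data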;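 also: 0% = DMSO wells and 100% = wells with reference MMP-13 inhibitor after basal subtraction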
HePTP inh = inhibitors of human HePTP phosphatase, primary screen, biochemical, absorbance, leukemia target; Tyrosine-protein phosphatase non-receptor type 7 (Homo sapiens), P35236; recombinant HePTP phosphatase activity, OD absorbance; inhibition, % at 20 µM; actives 0.64% (n = 110,000); AID 521, 2006; in the data active = inhibition above about 50%;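 also: plate controls were vehicle for no effect and reference inhibitor for full effect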
Starred values were filed as active, the others as inactive; ! = a repeat was not active. An excerpt weighted towards active compounds, which were near 0.93% of everything screened.

CCc1ccc(N2NC(=O)/C(=C/c3ccc(N4CCOCC4)cc3)C2=O)cc1 was read as HePTP inh -2.5.
`Cc1ccc(-c2nnc(NC(=O)c3ccccc3C)s2)cc1` gave HePTP inh 10.6.
`CCN(CC)CCN1C(=O)C(O)=C(C(=O)/C=C/c2ccccc2)C1c1ccc([N+](=O)[O-])cc1` (centres undefined) gave HePTP inh 1.8.
COc1ccc(-c2nc(N)ncc2Oc2ccccc2Br)c(O)c1 was read as HEK293 NFkB inh 28.3, JNK3 inh -2.9, MMP13 inh -1.5 and HePTP inh 3.5.
For COC(=O)c1ccc(C(=O)OC)c(NC(=O)c2cc(Cl)ccc2Cl)c1 the results were HePTP inh 102.1*.
Screening CCOc1ccccc1C(=O)N1CCN(c2cccc(Cl)c2)CC1 returned HEK293 NFkB inh 39.9*, JNK3 inh -0.2, MMP13 inh -6.7 and HePTP inh 12.5.
Screening N#Cc1c(N)nc(SCc2ccccc2)c(C#N)c1-c1cccs1 returned HePTP inh 1.1.
For Cc1cc(NC(=O)CSc2nc(CCC3CCCC3)nc3ccccc23)no1 the results were HEK293 NFkB inh 7.6, JNK3 inh 2.1, MMP13 inh 0.3 and HePTP inh 4.2.
Screening Cc1ccc(/C=C2\C(=O)NC(=S)N(c3ccc(Br)cc3C)C2=O)o1 returned HePTP inh 87.3*.
`Cc1ccc(CN2CCN(CCNC(=O)C(=O)Nc3ccc(F)cc3)CC2)cc1` gave HePTP inh 8.0.
`COC(=O)C1=C(C)N(CCc2ccc(OC)c(OC)c2)C(=O)C1` gave HePTP inh 96.5*.
For CCOC(=O)C1=C(C)NC(=O)NC1c1ccoc1 (centres undefined) the results were HEK293 NFkB inh 17.2, JNK3 inh 1.7, MMP13 inh -2.1 and HePTP inh -0.4.
For COc1cccc(Oc2cnc(N)nc2-c2ccc(OC)cc2O)c1 the results were HEK293 NFkB inh 43.4*, JNK3 inh 0.2, MMP13 inh 4.6 and HePTP inh 6.2.
For COC(=O)c1cccc(NC(=O)Cn2cnc3c2c(=O)n(C)c(=O)n3C)c1 the results were HEK293 NFkB inh 14.4, JNK3 inh -2.8, MMP13 inh 14.9* and HePTP inh -0.3.
Screening COc1ccc(-c2cnc(N)nc2-c2ccc(OC)cc2O)cc1 returned HEK293 NFkB inh 16.3, JNK3 inh 31.0*, MMP13 inh 3.1 and HePTP inh -2.8.
Screening CC1(C)Cc2c(sc(NC(=O)c3ccc(Br)o3)c2C#N)CO1 returned JNK3 inh 6.0, MMP13 inh -2.3 and HePTP inh 2.6.
CCN(CC)c1ccc(N2C(=O)/C(=C/c3ccc(C(=O)O)cc3)SC2=S)cc1 was read as HePTP inh 103.9*.
Screening O=C(C(c1ccccc1)c1ccccc1)N1CCN(c2ccccc2)CC1 returned HePTP inh -7.5.
c1ccc(-c2cccc(-c3ccccn3)n2)nc1 was read as HEK293 NFkB inh 86.3*, JNK3 inh -2.1, MMP13 inh 5.6 and HePTP inh 9.3.
Screening N#Cc1c(NCc2ccccc2)ccnc1NCc1cccnc1 returned HEK293 NFkB inh 11.4, JNK3 inh 74.7*, MMP13 inh 2.3 and HePTP inh 2.2.
Screening CC1=C(C#N)c2nc(N)c(C#N)c(C)c2/C1=C\c1ccc(-c2cccc(Cl)c2)o1 returned HePTP inh 4.3.
CCOC(=O)C1=C(C)NC(=O)NC1c1ccc2c(c1)OCCO2 (centres undefined) was read as HEK293 NFkB inh 17.8, JNK3 inh 6.0, MMP13 inh 2.1 and HePTP inh -0.7.
`O=C(O)c1cccc(N2C(=O)CC(Nc3ccc(N4CCOCC4)cc3)C2=O)c1` (centres undefined) gave HePTP inh 60.8*.
For CC1CCN(CCC(=O)N/N=C/c2ccc(N(C)C)cc2)CC1 the results were HePTP inh 3.9.
For Brc1ccc(-c2nn3c(-c4ccco4)nnc3s2)o1 the results were HEK293 NFkB inh 4.6, JNK3 inh 24.8*, MMP13 inh 3.4 and HePTP inh 11.8.
Screening COc1cc(NC(=O)COc2ccccc2C)c(OC)cc1Cl returned HePTP inh 5.6.
For O=C(O)CCCC(=O)NCCC(c1ccccc1)c1ccccc1 the results were HePTP inh -10.1.
Screening Cc1ccc(OCC(=O)Nc2ccc(-c3nc4ncccc4o3)cc2)c(C)c1 returned HEK293 NFkB inh -5.4, JNK3 inh -0.5, MMP13 inh -66.7 and HePTP inh 104.0*!.
Screening Cc1sc(NC(=O)CCC2CCCCC2)nc1-c1ccccc1 returned HePTP inh 102.4*.
O=C(NC(=S)Nc1ccc2oc(-c3ccccc3)nc2c1)c1ccccc1 was read as HePTP inh 102.9*.
For O=C(CCCN1C(=O)/C(=C/c2ccc(F)cc2)SC1=S)Nc1ccc(C(=O)O)cc1 the results were HePTP inh 102.4*.
Cc1ccc(NC(=O)COc2ccc(Br)cc2)c([N+](=O)[O-])c1 was read as HePTP inh -4.3.
`CN(C)CCN1C(=O)C(=O)/C(=C(/O)c2ccccc2)C1c1ccc(Cl)cc1Cl` (centres undefined) gave HePTP inh -12.6.
COc1cccc(C=Nc2cccnc2)c1O was read as HEK293 NFkB inh 45.8*, JNK3 inh 5.2, MMP13 inh 1.4 and HePTP inh 12.1.
`COc1ccc2ncn(-c3ccccc3)c2c1` gave HEK293 NFkB inh -1.2, JNK3 inh 29.9*, MMP13 inh 0.0 and HePTP inh -6.7.
Screening COC(=O)c1c(NC(=O)Cc2cccs2)sc(C)c1C returned HEK293 NFkB inh 6.7, JNK3 inh 18.5*, MMP13 inh -1.4 and HePTP inh 8.6.
Screening COc1ccccc1OCCOc1ccc(/C=N/N2C(=O)CSC2=S)cc1 returned HePTP inh -6.9.
O=C(/C=C/c1ccco1)Nc1ccccc1[N+](=O)[O-] was read as HePTP inh 83.9*.
O=C(Nc1nc2ccc3ccccc3c2s1)c1ccc(Cl)s1 was read as HePTP inh 104.2*.
For CN(C)CCCNC(=O)c1ccc(N(C)S(=O)(=O)c2ccccc2)cc1 the results were HePTP inh 0.8.
`O=C(NCc1ccccc1)C(=O)Nc1cccc2ccccc12` gave HePTP inh 4.9.
For Cc1ccc(N=C2NC(=O)/C(=C/c3ccccc3F)S2)cc1 the results were HePTP inh 92.1*.
Screening COc1cc(C=NN2CCN(Cc3ccc(C)cc3C)CC2)cc(OC)c1OC returned HePTP inh -0.6.
For CC1CCc2c(sc(NC(=O)c3cccc(Br)c3)c2C(N)=O)C1 (centres undefined) the results were HePTP inh -14.5.
`c1ccc2nc3c(nc2c1)c1ccccc1n3CCN1CCOCC1` gave HEK293 NFkB inh -31.1, JNK3 inh 18.0*, MMP13 inh -0.8 and HePTP inh -10.2.
O=C(/C=C/c1ccc(F)cc1)Nc1ccc(F)cc1 was read as HePTP inh 0.3.
For CC(C)Oc1ccc(C(=O)NCc2cccnc2)cc1 the results were HEK293 NFkB inh 1.5, JNK3 inh -2.8, MMP13 inh 0.5 and HePTP inh 104.4*!.
CSc1ccc(/C=C2/SC(=S)N(CC(=O)O)C2=O)cc1 was read as HePTP inh 9.5.
For Oc1ccc(/C=N/Nc2nc3ccccc3s2)cc1 the results were HePTP inh 1.7.

Screening data as filed in PubChem.
